Measurements pooled from the literature.
Lines come from different studies, so protocols differ.
Target: Histamine H1 receptor (HRH1, Homo sapiens, UniProt P35367)

C[C@H](C(=O)N[C@H]1COc2ccccc2[C@@H]1S(C)(=O)=O)c1ccc(F)cc1  inhibition (cell-free assay; 10 µM): -5%
CC(C)N1CCC[C@H]1CNC(=O)c1cn(C2CCCC2)c(=O)c2c1c1ccccc1n2C  inhibition (ligand displacement; radioligand; 10 µM): 22%
N#CC1(c2ccccn2)CCN(Cc2cc(C(=O)O)c(=O)n3ccccc23)CC1  inhibition (cell-free assay; 10 µM): 28.4%
Clc1ccc2c(C3CCN(CCc4c[nH]c5ccccc45)CC3)c[nH]c2c1  inhibition (ligand displacement; radioligand; 10 µM): 100%
COCc1c(-c2cc3cc(C)cc(OC)c3s2)c2c(N)ncnn2c1CN1CCNC(=O)C1  inhibition (ligand displacement; radioligand; 10 µM): 26%
CCN(CC)CCCC[C@H](NC(=O)[C@H](CC(C)C)NC(=O)[C@H](C)NC(=O)[C@H](Cc1ccccc1)NC(=O)c1ccc(C(C)(C)C)cc1)C(=O)N[C@@H](CO)C(=O)OC  inhibition (ligand displacement; radioligand; 10 µM): -6%
COc1ccc(S(=O)(=O)N2CCCCC2)cc1C  inhibition (ligand displacement; radioligand; 10 µM): < 30%
Cc1c(N2CCNCC2)nc2ccc(Br)cc2c1C(=O)NC[C@H](CCC(=O)O)c1ccccc1Cl  inhibition (ligand displacement; 10 µM): 17.5%
CN1CCC(C(c2ccccc2)c2ccccc2)CC1  kon (binding): 3.33e+06 M⁻¹ s⁻¹
c1ccc(C(NCCNC(c2ccccc2)c2ccccc2)c2ccccc2)cc1  inhibition (cell-free assay; 10 µM): 81%
COc1ccc(C(=O)NCc2cc(C(C)C)no2)cc1OC1CCN(C)CC1  inhibition (ligand displacement; radioligand; 10 µM): 37%
Nc1ncc(-c2nc(N3CCOCC3)nc(N3CCOCC3)n2)c(C(F)F)n1  remaining signal (cell-free assay; radioligand; 10 µM): 99.1%
CC(Cc1ccccc1)NCCn1cnc2c1c(=O)n(C)c(=O)n2C (stereo not shown)  inhibition (ligand displacement; radioligand; 10 µM): 12%
